Data from article PMC6601336 (ACS chemical biology, 2019).
Substitutions are numbered along the chain they refer to. pEC50: −log10 of the molar value.

Assays:
LasR T75V = target: T1, LasR T75V (Pseudomonas aeruginosa, UniProt P25084, T75V); assay: E. coli lasB-lux reporter assay, LasR T75V; type: cell-based; conditions: read-out: EC50 in the plasB-lux assay; LasR T75V; NR = non-responsive
T1 sequence (P25084 1-239 T75V): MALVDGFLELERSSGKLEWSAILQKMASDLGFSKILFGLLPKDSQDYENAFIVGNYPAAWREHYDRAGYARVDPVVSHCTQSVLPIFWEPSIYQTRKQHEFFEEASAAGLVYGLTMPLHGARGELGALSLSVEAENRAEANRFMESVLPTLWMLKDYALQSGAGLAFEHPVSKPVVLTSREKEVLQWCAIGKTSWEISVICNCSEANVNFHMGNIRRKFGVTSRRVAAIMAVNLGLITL

LasR Y93F = target: T2, LasR Y93F (Pseudomonas aeruginosa, UniProt P25084, Y93F); assay: E. coli lasB-lux reporter assay, LasR Y93F; type: cell-based; conditions: read-out: EC50 in the plasB-lux assay; LasR Y93F; NR = non-responsive
T2 sequence (P25084 1-239 Y93F): T1 sequence (P25084 1-239 T75V) with V75T, Y93F

LasR A127W = target: T3, LasR A127W (Pseudomonas aeruginosa, UniProt P25084, A127W); assay: E. coli lasB-lux reporter assay, LasR A127W; type: cell-based; conditions: read-out: EC50 in the plasB-lux assay, NR = non-responsive
T3 sequence (P25084 1-239 A127W): T1 sequence (P25084 1-239 T75V) with V75T, A127W

LasR T75V/Y93F = target: T4, LasR T75V/Y93F (Pseudomonas aeruginosa, UniProt P25084, T75V/Y93F); assay: E. coli lasB-lux reporter assay, LasR T75V/Y93F; type: cell-based; conditions: read-out: EC50 in the plasB-lux assay; LasR T75V/Y93F
T4 sequence (P25084 1-239 T75V/Y93F): T1 sequence (P25084 1-239 T75V) with Y93F

LasR Y93F/A127W = target: T5, LasR Y93F/A127W (Pseudomonas aeruginosa, UniProt P25084, A127W/Y93F); assay: E. coli lasB-lux reporter assay, LasR Y93F/A127W; type: cell-based; conditions: read-out: EC50 in the plasB-lux assay; LasR Y93F/A127W; NR = non-responsive
T5 sequence (P25084 1-239 Y93F/A127W): T1 sequence (P25084 1-239 T75V) with V75T, Y93F, A127W

LasR T75V/Y93F/A127W = target: T6, LasR T75V/Y93F/A127W (Pseudomonas aeruginosa, UniProt P25084, A127W/T75V/Y93F); assay: E. coli lasB-lux reporter assay, LasR T75V/Y93F/A127W; type: cell-based; conditions: read-out: EC50 in the plasB-lux assay; LasR T75V/Y93F/A127W; NR = non-responsive
T6 sequence (P25084 1-239 T75V/Y93F/A127W): T1 sequence (P25084 1-239 T75V) with Y93F, A127W

WT LasR LBD = target: T7, WT LasR LBD (Pseudomonas aeruginosa, UniProt P25084); assay: Protein solubility assay, WT LasR LBD produced in E. coli; type: cell-based; conditions: induction at 25°C; 10 μM compound
T7 sequence (P25084 1-173 limits assumed): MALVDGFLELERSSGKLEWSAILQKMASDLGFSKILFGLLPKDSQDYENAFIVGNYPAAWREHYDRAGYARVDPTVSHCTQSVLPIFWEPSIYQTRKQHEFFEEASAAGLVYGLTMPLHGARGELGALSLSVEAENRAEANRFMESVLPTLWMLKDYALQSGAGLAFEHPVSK
Method in brief: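 E. coli BL21(DE3) with plasmid-borne 6xHis-WT LasR LBD were grown overnight, diluted 1:500 in LB with ampicillin and grown to OD600 0.5. Cells were induced with 1 mM IPTG plus test compound at 10 μM final, then shaken 4 h at 25°C or 37°C. Whole-cell lysate and soluble fractions were compared by band intensity. Fraction soluble = soluble band / whole-cell lysate band.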

luciferase = assay: Off-target inhibition of luciferase in the E. coli lasB-lux reporter strain; type: cell-based; conditions: high concentrations (>10 μM)
pyocyanin production = conditions: cited from earlier work
LasR = conditions: cited from earlier work

Substance: meta-bromo-thiolactone [mBTL, reference compound]
- pEC50 (LasR T75V): 8.22
- pEC50 (LasR Y93F): 8.00
- pEC50 (LasR A127W): 7.22
- pEC50 (LasR T75V/Y93F): 8.00
- pEC50 (LasR Y93F/A127W): 8.05
- pEC50 (LasR T75V/Y93F/A127W): 8.00
- soluble WT LasR LBD (WT LasR LBD): yielded soluble WT LasR LBD
- off-target inhibition of luciferase (luciferase): caused off-target inhibition of luciferase
- effect on pyocyanin (pyocyanin production): inhibiting pyocyanin
- activity on LasR (LasR): is a LasR agonist
